Reference: ChEMBL document CHEMBL1165950, “Design and synthesis of new potent anticancer pyrazoles with high FLT3 kinase inhibitory selectivity” (Bioorg Med Chem, 2010)

Experiments:
Assay type in all cases: functional
[1] = tested on: MOLT-4; experiment: Cytotoxicity against human MOLT4 cells assessed as cell growth at 1 uM after 48 hrs by sulforhodamine B assay; settings: MOLT-4, 48 h, read-out: Activity
[2] = tested on: NCI/ADR-RES; experiment: Cytotoxicity against human NCI/ADR-RES cells assessed as cell growth at 0.001 uM after 48 hrs by sulforhodamine B assay; settings: read-out: Activity
[3] = tested on: NCI-H460; experiment: Cytotoxicity against human NCI-H460 cells assessed as cell growth at 100 nM after 48 hrs by sulforhodamine B assay; settings: NCI-H460, 48 h, read-out: Activity
[4] = tested on: SW-620; experiment: Cytotoxicity against human SW620 cells assessed as cell growth at 0.001 uM after 48 hrs by sulforhodamine B assay; settings: SW-620, 48 h, read-out: Activity
[5] = tested on: UACC-62; experiment: Cytotoxicity against human UACC62 cells assessed as cell growth at 1 uM after 48 hrs by sulforhodamine B assay; settings: UACC-62, 48 h, read-out: Activity
[6] = tested on: MDA-MB-435; experiment: Growth inhibition of human MDA-MB-435 cells after 48 hrs by sulforhodamine B assay; settings: MDA-MB-435, 48 h; for CC50: read-out: LC50 (the source's name)
Summary of the method: (§1)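 NCI 60-cell screen, five-dose mode. Cells grown in RPMI 1640 with 5% FBS and 2 mM L-glutamine and plated at 5000-40,000 cells/well according to doubling time. After 24 h preincubation, a Tz plate was TCA-fixed. Five concentrations (10-fold or 1/2 log dilutions) were applied for 48 h at 37 °C. SRB staining read at 515 nm. IC50 taken from [(Ti-Tz)/(C-Tz)]×100 = 50.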

[7] = tested on: HCT-15; experiment: Cytotoxicity against human HCT15 cells assessed as cell growth at 100 nM after 48 hrs by sulforhodamine B assay; settings: HCT-15, 48 h, read-out: Activity
[8] = tested on: NCI-H322M; experiment: Cytotoxicity against human NCI-H322M cells assessed as cell growth at 100 nM after 48 hrs by sulforhodamine B assay; settings: read-out: Activity
[9] = tested on: NCI/ADR-RES; experiment: Cytotoxicity against human NCI/ADR-RES cells assessed as cell growth at 100 nM after 48 hrs by sulforhodamine B assay; settings: read-out: Activity
[10] = tested on: UACC-257; experiment: Cytotoxicity against human UACC257 cells assessed as cell growth at 0.001 uM after 48 hrs by sulforhodamine B assay; settings: UACC-257, 48 h, read-out: Activity
[11] = tested on: NCI-H23; experiment: Cytotoxicity against human NCI-H23 cells assessed as cell growth at 1 uM after 48 hrs by sulforhodamine B assay; settings: NCI-H23, 48 h, read-out: Activity
[12] = tested on: K562; experiment: Cytotoxicity against human K562 cells assessed as cell growth at 100 nM after 48 hrs by sulforhodamine B assay; settings: K562, 48 h, read-out: Activity
[13] = tested on: K562; experiment: Cytotoxicity against human K562 cells assessed as cell growth at 10 uM; settings: read-out: Activity
Summary of the method: (§2)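 Single-dose NCI-60 screen at 10 µM. Cells were grown in RPMI 1640 with 5% FBS and 2 mM L-glutamine, then treated for 48 h at 37 °C. Protein was measured by SRB staining with absorbance at 515 nm. Percentage growth was recorded, and inhibition percentage was calculated as 100 minus growth percentage.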

[14] = tested on: UO-31; experiment: Growth inhibition of human UO31 cells after 48 hrs by sulforhodamine B assay; settings: UO-31, 48 h; for CC50: read-out: LC50 (the source's name); summary of the method: as §1
[15] = tested on: COLO 205; experiment: Cytotoxicity against human COLO205 cells assessed as cell growth at 1 uM after 48 hrs by sulforhodamine B assay; settings: COLO 205, 48 h, read-out: Activity
Summary of the method: (§3)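 NCI-60 five-dose screen. Cells were grown in RPMI 1640 with 5% FBS and 2 mM L-glutamine, plated at 5000–40,000 cells/well and preincubated for 24 h. Time-zero plates were TCA-fixed. DMSO-solubilized drug was added at five concentrations (10-fold or ½-log serial dilutions) for 48 h at 37 °C, 5% CO2. Cells were TCA-fixed, stained with 0.4% SRB and read at 515 nm. Percent growth used time-zero, control and test absorbances.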

[16] = tested on: HCC 2998; experiment: Cytotoxicity against human HCC2998 cells assessed as cell growth at 10 uM; settings: read-out: Activity; summary of the method: as §2
[17] = tested on: NCI/ADR-RES; experiment: Growth inhibition of human NCI/ADR-RES cells after 48 hrs by sulforhodamine B assay; settings: for CC50: read-out: LC50 (the source's name); summary of the method: as §1
[18] = tested on: SN12C; experiment: Cytotoxicity against human SN12C cells assessed as cell growth at 1 uM after 48 hrs by sulforhodamine B assay; settings: read-out: Activity
[19] = tested on: NCI-H322M; experiment: Growth inhibition of human NCI-H322M cells after 48 hrs by sulforhodamine B assay; settings: for CC50: read-out: LC50 (the source's name); summary of the method: as §1
[20] = tested on: K562; experiment: Cytotoxicity against human K562 cells assessed as cell growth at 0.001 uM after 48 hrs by sulforhodamine B assay; settings: K562, 48 h, read-out: Activity
[21] = tested on: COLO 205; experiment: Growth inhibition of human COLO205 cells after 48 hrs by sulforhodamine B assay; settings: COLO 205, 48 h; for CC50: read-out: LC50 (the source's name)
Summary of the method: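 NCI five-dose SRB assay in RPMI 1640 with 5% FBS and 2 mM L-glutamine. Cells were preincubated 24 h, then exposed 48 h at 37 °C to five concentrations (10-fold or half-log serial dilutions from DMSO stocks). TCA fixation, SRB staining, and absorbance at 515 nm followed. IC50 was taken where [(Ti−Tz)/(C−Tz)]×100 = 50, with Tz as time-zero cell density.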

[22] = tested on: COLO 205; experiment: Cytotoxicity against human COLO205 cells assessed as cell growth at 0.01 uM after 48 hrs by sulforhodamine B assay; settings: COLO 205, 48 h, read-out: Activity; summary of the method: as §3
[23] = tested on: LOX IMVI; experiment: Cytotoxicity against human LOXIMVI cells assessed as cell growth at 0.001 uM after 48 hrs by sulforhodamine B assay; settings: read-out: Activity
[24] = tested on: UACC-257; experiment: Cytotoxicity against human UACC257 cells assessed as cell growth at 10 uM; settings: read-out: Activity
Summary of the method: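 NCI-60 screen: cells grown in RPMI 1640 with 5% FBS and 2 mM L-glutamine, plated at 5000–40,000 cells/well according to doubling time, and preincubated 24 h at 37 °C, 5% CO2. The single 10 µM dose (DMSO stock) was added, then incubated 48 h. Cells were TCA-fixed and stained with 0.4% SRB, read at 515 nm, and growth % calculated against time-zero and control plates.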

[25] = tested on: HCT-116; experiment: Cytotoxicity against human HCT116 cells assessed as cell growth at 10 uM after 48 hrs by sulforhodamine B assay; settings: HCT-116, 48 h, read-out: Activity
[26] = tested on: OVCAR-4; experiment: Cytotoxicity against human OVCAR4 cells assessed as cell growth at 10 uM after 48 hrs by sulforhodamine B assay; settings: OVCAR-4, 48 h, read-out: Activity
[27] = tested on: SN12C; experiment: Cytotoxicity against human SN12C cells assessed as cell growth at 0.001 uM after 48 hrs by sulforhodamine B assay; settings: read-out: Activity
[28] = tested on: ACHN; experiment: Cytotoxicity against human ACHN cells assessed as cell growth at 1 uM after 48 hrs by sulforhodamine B assay; settings: read-out: Activity; summary of the method: as §3

Row | Compound | growth at 1 µM [1] [%] | growth at 0.001 µM [2] [%] | growth at 0.1 µM [3] [%] | growth at 0.001 µM [4] [%] | growth at 1 µM [5] [%] | CC50 [6] [µM] | growth at 0.1 µM [7] [%] | growth at 0.1 µM [8] [%] | growth at 0.1 µM [9] [%] | growth at 0.001 µM [10] [%] | growth at 1 µM [11] [%] | growth at 0.1 µM [12] [%] | growth at 10 µM [13] [%] | GI50 [14] [nM] | TGI [14] [µM] | CC50 [14] [µM] | growth at 1 µM [15] [%] | growth at 10 µM [16] [%] | GI50 [17] [nM] | TGI [17] [µM] | further results
1 | COc1cc(C)cc(-c2nn(CC#N)cc2-c2ccc(-c3cccc(C(C)=O)c3)nc2)c1 | 19 | 99 | 84 | 96 | 38 | > 100 | 69 | 95 | 59 | 94 | 17 | 27 | 16.4 | 3180 | 58.2 | > 100 | -55 | 28.6 | 1310 | 6.06 | CC50 [17]: > 100 µM; growth at 1 µM [18]: 39%; GI50 [19]: 4.36 µM; TGI [19]: 50.8 µM; CC50 [19]: > 100 µM; growth at 0.001 µM [20]: 82%; GI50 [21]: 1850 nM; TGI [21]: 4.13 µM; CC50 [21]: 9.2 µM; growth at 0.01 µM [22]: 100%; growth at 0.001 µM [23]: 98%; growth at 10 µM [24]: 50.8%; growth at 10 µM [25]: -53%; growth at 10 µM [26]: 10%; growth at 0.001 µM [27]: 92%; growth at 1 µM [28]: 24%
2 | COc1cc(C)cc(-c2c(-c3ccnc(-c4ccc(C(C)=O)cc4)c3)cnn2CC#N)c1 | 7 | 95 | 87 | 96 | 25 | > 100 | 87 | 100 | 83 | 95 | 19 | 47 | 30.1 | 2610 | > 100 | > 100 | -78 | 80.8 | 2870 | > 100 | GI50 [6]: 1930 nM; TGI [6]: > 100000 nM; CC50 [17]: > 100 µM; growth at 1 µM [18]: 28%; GI50 [19]: > 100 µM; TGI [19]: > 100 µM; CC50 [19]: > 100 µM; growth at 0.001 µM [20]: 81%; GI50 [21]: 1950 nM; TGI [21]: 3.7 µM; CC50 [21]: 7.02 µM; growth at 0.01 µM [22]: 102%; growth at 0.001 µM [23]: 101%; growth at 10 µM [24]: 92.8%; growth at 10 µM [25]: -17%; growth at 10 µM [26]: 30%; growth at 0.001 µM [27]: 94%; growth at 1 µM [28]: 21%
3 | COc1cc(C)cc(-c2c(-c3ccnc(-c4ccc(N(C)C)cc4)c3)cnn2CC#N)c1 | -2 | 96 | -43 | 105 | 18 | > 100 | 14 | 20 | 2 | 89 | 17 | 7 | 9.74 | 508 | > 100 | > 100 | 3 | -57.5 | 47.9 | > 100 | GI50 [6]: 22.6 nM; TGI [6]: 66.9 nM; CC50 [17]: > 100 µM; growth at 1 µM [18]: 18%; GI50 [19]: 0.331 µM; TGI [19]: > 100 µM; CC50 [19]: > 100 µM; growth at 0.001 µM [20]: 104%; GI50 [21]: 220 nM; TGI [21]: > 100 µM; CC50 [21]: > 100 µM; growth at 0.01 µM [22]: 72%; growth at 0.001 µM [23]: 88%; growth at 10 µM [24]: 83.8%; growth at 10 µM [25]: -27%; growth at 10 µM [26]: 25%; growth at 0.001 µM [27]: 97%; growth at 1 µM [28]: 19%
